Calls of active or inactive are those of the source. No cut-off for these calls is given here.

The subject of assay [1] is HeLa. Description: Inhibition of protein synthesis in methionine-starved human HeLa cells incubated for 24 hrs by scintillation counting based 35S-Met incorporation assay. Type of assay: functional, cell-based. In a few lines:
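HeLa cells seeded at 6 × 10^4 per well, grown 24 h to 70% confluency, treated 24 h; Met-starved 30 min in Met-free DMEM with fresh compound, then pulsed 30 min with 35S-Met. Cells washed, lysed, protein TCA-precipitated and scintillation counted; puromycin positive control; three independent occasions; IC50 derived.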

Assay [2] deals with Reticulocyte. Description: Inhibition of cap dependent translation of renilla luciferase mRNA in pRHCVF RNA primed rabbit reticulocyte lysate at 100 uM incubated for 90 mins by […]. Type of assay: functional, subcellular. Conditions: Oryctolagus cuniculus. In a few lines: (§1)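 Rabbit reticulocyte lysate primed with 20 ng capped pRHCVF RNA (20 μL), 30 °C for 90 min, then on ice. Renilla (cap-dependent) and firefly (HCV IRES) luciferase read; final DMSO ≤1%; inhibition relative to 1% DMSO control set at 100%; m7GTP positive control. Three independent experiments, Student's t-test, S.D.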

In another assay the test system is MCF7. Description: Inhibition of protein synthesis in methionine-starved human MCF7 cells incubated for 24 hrs by scintillation counting based 35S-Met incorporation assay. Type of assay: functional, cell-based.
Assay [3] has as its system Reticulocyte. Briefly: Inhibition of HCV-IRES mediated cap-independent translation of firefly luciferase mRNA in rabbit reticulocyte lysate at 100 uM incubated for 90 mins by […]. The following applies: Oryctolagus cuniculus. Type of assay: functional, subcellular. In a few lines: as §1
Assay [4] concerns the target T1, Eukaryotic translation initiation factor 4E (Homo sapiens, UniProt P06730). Briefly: Inhibition of P32-[alpha-GTP] cap radiolabelled RNA binding to recombinant eIF4E (unknown origin) assessed as decrease in cross linked RNA-eIF4E complex formation preincubated with UV radiation for 30 mins followed by RNase addition and measured after 30 mins by SDS-PAGE based autoradiographic analysis.

For assay [5], the target named is T1, Eukaryotic translation initiation factor 4E. Description: Inhibition of m7GDP fluorescent probe binding to recombinant eIF4E (unknown origin) assessed as dissociation constant by fluorescence polarization assay. In general terms: Polarisation of emitted light reports the rotation of a fluorescent probe.
The subject of assay [6] is HeLa. Briefly: Downregulation of cMyc protein level in human HeLa cells at 50 to 100 uM incubated for 2 hrs by Western blot analysis. Type of assay: functional, cell-based. Conditions: dose 50-100 µM. In a few lines: (§2)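 HeLa cells treated 2 h; lysates probed by western blotting for c-myc and cyclin D1, actin as loading control.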
A general note: A western blot detects proteins with antibodies after separation by electrophoresis.

For assay [7], the system named is Reticulocyte. Briefly: Inhibition of HCV-IRES mediated cap-independent translation of firefly luciferase mRNA in rabbit reticulocyte lysate at 25 to 100 uM incubated for 90 mins by […]. The following applies: Oryctolagus cuniculus, dose 25-100 µM. Type of assay: functional, subcellular. In a few lines: as §1
Assay [8] has as its system HeLa. Description: Downregulation of cyclin D1 protein level in human HeLa cells at 50 to 100 uM incubated for 2 hrs by Western blot analysis. Type of assay: functional, cell-based. The following applies: dose 50-100 µM. In a few lines: as §2
The test system of assay [9] is HeLa. Briefly: Inhibition of cap dependent translation in human HeLa cells assessed as increase in sub-polysomal material at 50 to 100 uM incubated for 2 hrs by UV absorbance recording based assay. Type of assay: functional, cell-based. The following applies: dose 50-100 µM. In a few lines: (§3)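 HeLa cells seeded in 15-cm dishes, grown 24 h to 70% confluency, treated 2 h; cycloheximide (0.1 mg/mL) added, cells harvested on ice and lysed (300 mM NaCl, 15 mM MgCl2, 15 mM Tris pH 7.5, heparin, cycloheximide, 0.1% Triton X-100). Lysates run on 10–60% sucrose gradients, 38,000 rpm 2 h; 1 mL fractions with continuous UV absorbance; polysome vs subpolysome areas compared; puromycin positive control.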

Assay [10] relates to Reticulocyte. Briefly: Inhibition of cap dependent translation of renilla luciferase mRNA in pRHCVF RNA primed rabbit reticulocyte lysate at 25 to 100 uM incubated for 90 mins by […]. Type of assay: functional, subcellular. The following applies: Oryctolagus cuniculus, dose 25-100 µM. In a few lines: as §1
For assay [11], the system named is HeLa. Briefly: Inhibition of cap dependent translation in human HeLa cells assessed as decrease in amount of RNA incorporated in polysomes at 25 uM incubated for 2 hrs by UV absorbance recording based assay. Type of assay: functional, cell-based. In a few lines: as §3

T1 sequence (P06730 whole entry): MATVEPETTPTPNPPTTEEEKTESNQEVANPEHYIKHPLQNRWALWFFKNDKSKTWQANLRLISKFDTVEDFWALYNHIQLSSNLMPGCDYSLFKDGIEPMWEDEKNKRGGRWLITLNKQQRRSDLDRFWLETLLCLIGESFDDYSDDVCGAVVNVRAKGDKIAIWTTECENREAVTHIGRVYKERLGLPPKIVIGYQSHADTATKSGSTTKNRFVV

For `C[n+]1cn([C@@H]2O[C@H](CNS(=O)(=O)c3ccc(C(=O)O)cc3)[C@@H](O)[C@H]2O)c2nc(N)[nH]c(=O)c21`, the inhibition entry in the assay on HeLa [1], in the assay on MCF7 and in the assay with Reticulocyte [3] was “inactive” each time. The inhibition entry with Reticulocyte [2] was “Active”.
For the compound `C[n+]1cn([C@@H]2O[C@H](COP(=O)(O)O)[C@@H](O)[C@H]2O)c2nc(N)[nH]c(=O)c21`, the inhibition entry in the assay on HeLa [1] and with MCF7 was “inactive” in each case.
Take `C[n+]1cn([C@@H]2O[C@H](COP(=O)(O)OP(=O)(O)OP(=O)(O)O)[C@@H](O)[C@H]2O)c2nc(N)[nH]c(=O)c21`: the inhibition entry with HeLa [1] and in the assay with MCF7 was “inactive” each time.
By IC50 is commonly meant the midpoint of a concentration-inhibition curve. Broadly, the Kd is the equilibrium constant for the complex coming apart. Take `Nc1nc2c(c(=O)[nH]1)[n+](Cc1ccccc1)cn2[C@@H]1O[C@H](CNS(=O)(=O)C(F)(F)F)[C@@H](O)[C@H]1O`: the inhibition entry in the assay with HeLa [1], in the assay with MCF7 and with Reticulocyte [3] was “inactive” in each case. Further, the inhibition entry with Reticulocyte [2] was “Active”. The 50% inhibitory concentration (IC50) in [4] came to 12.6 µM. The dissociation constant Kd in assay [5] is 56.5 µM.
With `CC(C)CNC(=S)N(Cc1ccccc1)Cc1cc2cc3c(cc2[nH]c1=O)OCO3`, the outcome with HeLa [6] and in the assay on HeLa [8] was Active. Moreover, the inhibition entry with Reticulocyte [7] is “inactive”. For the same compound, the Kd in [5] is 57.8 µM. Further, the inhibition result in the assay on HeLa [9], with Reticulocyte [10] and in the assay with HeLa [11] was “Active” in each case.

The record behind these values is ChEMBL document CHEMBL5252535, “Design of nucleotide-mimetic and non-nucleotide inhibitors of the translation initiation factor eIF4E: Synthesis, structural and functional characterisation” (Eur J Med Chem, 2016).
